From ChEMBL document CHEMBL4261588, “Breathing new life into West Nile virus therapeutics; discovery and study of zafirlukast as an NS2B-NS3 protease inhibitor” (Eur J Med Chem, 2018)
pIC50: −log10 of the molar value. Activity calls are given as the source filed them. No cut-off for these calls is given here.

Legend:
West Nile virus [1] = experiment: Inhibition of West Nile virus NS2B-NS3 protease at 60 uM using Mca-KKR-GDap(DNP)AK-NH2 as substrate measured every 30 secs for 20 mins by FRET assay
West Nile virus [2] = experiment: Inhibition of West Nile virus NS2B-NS3 protease using Mca-KKR-GDap(DNP)AK-NH2 as substrate measured every 30 secs for 5 mins in presence of Brij35 by FRET assay
Procedure, shortened: (§1)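 Aggregation counter-screen run in the FRET protease assay, with inhibition followed across a range of detergent concentrations (0-0.2 %) of CHAPS and of Brij35.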

[3] = Inhibition of West Nile virus NS2B-NS3 protease using Mca-KKR-GDap(DNP)AK-NH2 as substrate measured every 30 secs for 20 mins by FRET assay
Procedure, shortened: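 FRET read-out: protease cleavage of a peptide carrying a fluorophore and a quencher on either side of the cleavage site raises fluorescence in proportion to enzyme activity. IC50 is taken as the inhibitor concentration that lowers enzymatic activity by 50%.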

West Nile virus [4] = experiment: Mixed inhibition of West Nile virus NS2B-NS3 protease using Mca-KKR-GDap(DNP)AK-NH2 as substrate measured every 30 secs for 10 mins by Lineweaver-burk plot analysis
West Nile virus [5] = experiment: Inhibition of West Nile virus NS2B-NS3 protease using Mca-KKR-GDap(DNP)AK-NH2 as substrate measured every 30 secs for 5 mins in presence of CHAPS by FRET assay; procedure, shortened: as §1

SMILES	inhibition (West Nile virus [1])	further results
COc1cc(C(=O)NS(=O)(=O)c2ccccc2C)ccc1Cn1ccc2cc(NC(=O)OC3CCCC3)ccc21	79%	
COC(=O)c1ccc(Cc2cn(C)c3ccc(NC(=O)OC4CCCC4)cc23)c(OC)c1	12%	
COc1cc(C(=O)NS(=O)(=O)c2ccccc2)ccc1Cc1cn(C)c2ccc(NC(=O)OC3CCCC3)cc12	81%	
COc1cc(C(=O)NCc2ccccc2)ccc1Cc1cn(C)c2ccc(NC(=O)OC3CCCC3)cc12	5%	
CCOC(=O)Nc1ccc2c(c1)c(Cc1ccc(C(=O)NS(=O)(=O)c3ccccc3C)cc1OC)cn2C	12%	
Cn1ccc2cc(NC(=O)OC3CCCC3)ccc21	6%	
Cc1ccccc1S(=O)(=O)NC(=O)c1ccc(NC(=O)OC2CCCC2)cc1	4%	
COc1cc(C(=O)NS(=O)(=O)c2ccccc2C)ccc1Cc1cn(C)c2ccc(NC(=O)OC3CCCC3)cc12 [ZAFIRLUKAST]		inhibition (West Nile virus [2]): Active; pIC50 [3]: 4.49; inhibition (West Nile virus [4]): Active; inhibition (West Nile virus [5]): Active
COc1cc(C(=O)NS(=O)(=O)c2ccccc2C)ccc1Cc1cccc(NC(=O)OC2CCCC2)c1	30%	
Cc1ccccc1S(=O)(=O)NC(=O)c1ccc(Cc2cn(C)c3ccc(NC(=O)OC4CCCC4)cc23)cc1	64%	
COc1cc(C(=O)NS(=O)(=O)c2ccccc2C)ccc1Cc1cn(C)c2ccc(NC(=O)CC3CCCC3)cc12	33%	
COc1cc(C(=O)NS(=O)(=O)c2ccccc2C)ccc1Cc1cn(C)c2ccc(NC(=O)Oc3ccccc3)cc12	92%	pIC50 [3]: 4.66
COC(=O)c1ccc(Cn2ccc3cc(NC(=O)OC4CCCC4)ccc32)c(OC)c1	5%	
